Drawing on ChEMBL document CHEMBL4422620, “Synthesis of novel morpholine, thiomorpholine and N-substituted piperazine coupled 2-(thiophen-2-yl)dihydroquinolines as potent inhibitors of Mycobacterium tuberculosis” (Eur J Med Chem, 2019), this text covers MIC and inhibition for 20 compounds.

For orientation: MIC means the lowest concentration that inhibits growth of the organism. A higher MIC goes with weaker potency.

The subject of data set [1] is Mycobacterium tuberculosis. Briefly: Antitubercular activity against Mycobacterium tuberculosis H37Rv after 7 days by Alamar blue assay. Format: functional. Conditions: 168 h. A digest of the protocol: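 M. tuberculosis H37Rv inoculum from fresh LJ medium resuspended in 7H9-S (7H9 broth, 0.1% casitone, 0.5% glycerol, OADC), adjusted to McFarland No. 1, diluted 1:20. Serial two-fold drug dilutions in 7H9-S, with growth and sterile controls. Incubated at 37°C in normal atmosphere for 7 days, then Alamar blue added and plates re-incubated overnight. MIC was the lowest concentration fully inhibiting growth.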

Data set [2] in a line: Cytotoxicity against human HEK293T cells assessed as inhibition of cell growth at 50 ug/ml after 72 hrs by MTT assay relative to control. Format: cell-based, HEK-293T. Conditions: read-out: GI. Summed up: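 HEK-293T cells exposed to compounds at 50 μg/mL for 72 h. Viability was read as cellular conversion of MTT to formazan and expressed as percentage inhibition.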

In brackets after ≈: the same amount, converted by molar mass.

For `ClC1=C(CN2CCN(c3ccccc3)CC2)CCc2nc(-c3cccs3)ccc21`, it took 25 µg/mL (≈ 59.2 µM) to inhibit growth in data set [1] (MIC).
With `CO[C@H]1/C=C/O[C@@]2(C)Oc3c(C)c(O)c4c(O)c(c(/C=N/N5CCN(C)CC5)c(O)c4c3C2=O)NC(=O)/C(C)=C\C=C\[C@H](C)[C@H](O)[C@@H](C)[C@@H](O)[C@@H](C)[C@H](OC(C)=O)[C@@H]1C` [RIFAMPIN], in data set [1], the MIC was found to be 0.2 µg/mL (≈ 0.243 µM).
Take `ClC1=C(CN2CCN(CC3OCCO3)CC2)CCc2nc(-c3cccs3)ccc21`: it took 12.5 µg/mL (≈ 28.9 µM) to inhibit growth in data set [1] (MIC).
On the same count and under the same terms, under `ClC1=C(CN2CCN(Cc3ccc(Cl)cc3)CC2)CCc2nc(-c3cccs3)ccc21` stands 12.5 µg/mL (≈ 26.6 µM).
For `ClC1=C(CN2CCN(c3ccccn3)CC2)CCc2nc(-c3cccs3)ccc21`, the inhibition at 72 h, 50 ug/ml in data set [2] worked out at 20.1%. This compound also registered an MIC in data set [1] of 1.56 µg/mL (≈ 3.69 µM).
On the same counts, the results for `ClC1=C(CN2CCOCC2)CCc2nc(-c3cccs3)ccc21` are 34% and 6.25 µg/mL (≈ 18 µM).
The compound `ClC1=C(CN2CCSCC2)CCc2nc(-c3cccs3)ccc21` had a minimum inhibitory concentration (MIC) in data set [1] of 25 µg/mL (≈ 68.9 µM).
With `ClC1=C(CN2CCN(Cc3ccccc3)CC2)CCc2nc(-c3cccs3)ccc21`, the inhibition at 72 h, 50 ug/ml in data set [2] worked out at 19.9%. In addition, the lowest concentration to inhibit growth in data set [1] (MIC) was 1.56 µg/mL (≈ 3.58 µM).
For `COc1ccccc1N1CCN(CC2=C(Cl)c3ccc(-c4cccs4)nc3CC2)CC1`, in data set [2], the inhibition at 72 h, 50 ug/ml came to 36.7%. The compound further returned an MIC in data set [1] of 6.25 µg/mL (≈ 13.8 µM).
For `FC(F)(F)c1ccc(N2CCN(CC3=C(Cl)c4ccc(-c5cccs5)nc4CC3)CC2)cc1`, the MIC in data set [1] was found to be 25 µg/mL (≈ 51 µM).
Same read-out and setting: under `CC(C)(C)OC(=O)N1CCN(CC2=C(Cl)c3ccc(-c4cccs4)nc3CC2)CC1` stands 25 µg/mL (≈ 56.1 µM); under `CC[C@@H](CO)NCCN[C@@H](CC)CO` [ETHAMBUTOL], 3.13 µg/mL (≈ 15.3 µM); under `CC(=O)c1ccc(N2CCN(CC3=C(Cl)c4ccc(-c5cccs5)nc4CC3)CC2)cc1`, 25 µg/mL (≈ 53.9 µM).
Still for that read-out and setting: under `O=C(O)c1cn(C2CC2)c2cc(N3CCNCC3)c(F)cc2c1=O` [CIPROFLOXACIN] stands 1.56 µg/mL (≈ 4.71 µM); under `NNC(=O)c1ccncc1` [ISONIAZID], 0.1 µg/mL (≈ 0.729 µM).
As to `ClC1=C(CN2CCN(c3ccc(Cl)cc3)CC2)CCc2nc(-c3cccs3)ccc21`, the MIC in data set [1] was found to be 25 µg/mL (≈ 54.8 µM).
Consider `O=C(C1CC1)N1CCN(CC2=C(Cl)c3ccc(-c4cccs4)nc3CC2)CC1`, for which, in data set [2], the inhibition at 72 h, 50 ug/ml came out at 28.9%. Further, in data set [1], it took 3.12 µg/mL (≈ 7.55 µM) to inhibit growth (MIC).
`Cc1ccccc1N1CCN(CC2=C(Cl)c3ccc(-c4cccs4)nc3CC2)CC1` yielded an MIC in data set [1] of 25 µg/mL (≈ 57.3 µM).
On to `ClC1=C(CN2CCN(Cc3ccc4c(c3)OCO4)CC2)CCc2nc(-c3cccs3)ccc21`, for which, in data set [1], the MIC came out at 25 µg/mL (≈ 52.1 µM).
Regarding `Fc1ccccc1N1CCN(CC2=C(Cl)c3ccc(-c4cccs4)nc3CC2)CC1`, the inhibition at 72 h, 50 ug/ml in data set [2] was found to be 32.6%. The compound also came in with a minimum inhibitory concentration (MIC) in data set [1] of 6.25 µg/mL (≈ 14.2 µM).
